Source: PubChem BioAssay
Only some compounds are listed: those with a hit (about 4.5% of all), similar ones and a draw of the others.
MrgX1 agonist: agonists of human MrgX1 receptor, primary screen, HEK293 cells, Fluo-4 calcium flux | Mas-related G-protein coupled receptor member X1 (Homo sapiens), Q96LB2 | Fluo-4 calcium fluorescence, agonist mode; hits give high values | B-score at 10 µM | actives 0.44% (n = 310,000) | AID 588627, 2011;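 active means calcium response B-score plate-corrected fluorescence ratio at least 3 library SD, with starting fluorescence B-score inside 5 SD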
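Material: MrgX1-expressing HEK293 cells; input: 15,000 cells per well; doses: test compound given as first of three sequential additions; schedule: overnight plating before 1 h dye loading; technique: Fluo-4 NW calcium-flux fluorescence, kinetic read; evaluation: baseline-normalised fluorescence change ratio, B-scored; control set: plate-wise positive and negative controls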
RGS4 pot: RGS4 potentiators or activators, primary screen, cell-based, HEK293 M3R inducible RGS4, calcium flux. actives 0.92% (n = 310,000). AID 463111, 2010. carbachol calcium flux Fluo4; hits give low values. B-score at 10 µM;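 active means B-score of the integrated calcium signal more than 4 SD below the library mean, with starting fluorescence not abnormally high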;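 further: negative B-score means reduced calcium response which marks RGS4 activation or potentiation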
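Also added: carbachol at ECmax as muscarinic agonist stimulus; Assay system: HEK293 cells with stable M3R and inducible RGS4; Timing: overnight RGS4 induction, 30 min dye load 37 °C, 20 min compound RT; Measured by: Fluo4-AM (2 µM) calcium-flux fluorescence, kinetic read.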
PHOSPHO1 block: PubChem AID 1565. recombinant PHOSPHO1, absorbance phosphatase assay. inhibition, % at 13.3 µM. actives 1.1% (n = 290,000); in the data active means inhibition above about 60%
Target sequence (Q8TCT1 whole entry, looked up): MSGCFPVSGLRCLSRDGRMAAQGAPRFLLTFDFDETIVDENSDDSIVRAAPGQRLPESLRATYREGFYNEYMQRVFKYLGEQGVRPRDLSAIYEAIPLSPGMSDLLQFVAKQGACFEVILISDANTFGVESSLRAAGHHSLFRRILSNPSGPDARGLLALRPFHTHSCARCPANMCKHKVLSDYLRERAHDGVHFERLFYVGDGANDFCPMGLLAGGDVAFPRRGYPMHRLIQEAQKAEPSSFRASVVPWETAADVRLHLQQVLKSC
RGS4 block: RGS4 inhibitors, primary screen, cell-based, HEK293 M3R inducible RGS4, calcium flux; actives 0.45% (n = 310,000); B-score at 10 µM; Regulator of G-protein signaling 4 (Homo sapiens), P49798; AID 463165, 2010; Fluo-4 calcium flux; hits give high values; triggered by carbachol at its EC20;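 active means B-score, a plate-corrected calcium signal, over three deviations above library mean, with baseline fluorescence within five deviations of library mean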;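 further: RGS4 expression induced by doxycycline in cells with stable M3 receptor; B-score is computed from the integrated fluorescence ratio over baseline after carbachol; higher B-score means a larger calcium signal and so more RGS4 inhibition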
Target sequence (P49798 whole entry, looked up): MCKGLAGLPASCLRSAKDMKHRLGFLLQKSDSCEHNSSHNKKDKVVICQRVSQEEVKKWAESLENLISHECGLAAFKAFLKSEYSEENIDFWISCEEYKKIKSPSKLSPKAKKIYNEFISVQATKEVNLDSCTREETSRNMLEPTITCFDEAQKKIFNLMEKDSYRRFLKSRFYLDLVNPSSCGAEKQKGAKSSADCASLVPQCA
MrgX1 antag: antagonists of human MrgX1 receptor, primary screen, HEK293 cells, Fluo-4 calcium flux | Mas-related G-protein coupled receptor member X1 (Homo sapiens), Q96LB2 | BAM8-22 antagonism; hits give low values | B-score at 10 µM | actives 1.3% (n = 310,000);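 active means calcium-response B-score plate-corrected more than 3 library SD below zero, starting fluorescence within 5 deviations, no agonist response on first addition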;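 further: peak minus trough fluorescence over baseline after final BAM8-22 challenge near maximal dose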
MrgX1 allo act: positive allosteric modulators of MrgX1, primary screen, HEK293 cells, Fluo-4 calcium flux; Mas-related G-protein coupled receptor member X1 (Homo sapiens), Q96LB2; FDSS; hits give high values; B-score at 10 µM; actives 0.63% (n = 310,000); AID 588675, 2011;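 active means plate-corrected calcium response at least 3 library SD above typical, normal starting fluorescence, not activating the receptor alone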;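 further: compound read alongside a low EC10 to EC30 dose of BAM8-22 agonist; peak minus trough fluorescence over baseline measured at the second addition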
MrgX1 ag reconf: MrgX1 receptor agonists, duplicate retest, confirmation, HEK293 cells, Fluo-4 calcium flux | actives 78% (n = 600) | shares compounds with MrgX1 agonist | Fluo-4 calcium fluorescence, FDSS | activation, % at 10 µM | AID 602412, 2012;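 active means calcium signal rise, corrected for plate position, at least 3 library SD high, with starting brightness within 5 such deviations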
HEK293 Ca flux: nonspecific calcium signal in parental HEK293, confirmation, counter-screen for MrgX1 antagonist project, parental HEK293 cells, Fluo-4 calcium flux; shares compounds with MrgX1 antag; Fluo-4 calcium fluorescence, FDSS; fluorescence ratio F(max-min)/F0 at 10 µM; actives 2% (n = 4,000);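 active means duplicate-averaged calcium fluorescence ratio at least three times the standard deviation of buffer wells, a nonspecific response in parental cells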
HEK293 Ca counter: calcium response in parental HEK293 cells, primary screen, counter-screen for MrgX1 allosteric activator project, cell-based, Fluo-4 calcium flux, duplicate. shares compounds with MrgX1 antag. Fluo-4 fluorescence ratio; hits give high values. fluorescence ratio F(max-min)/F0 at 10 µM. actives 0.4% (n = 4,000). AID 624114, 2012;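 active means calcium fluorescence ratio, averaged over duplicates, at least 3 SD of the buffer-well ratio, meaning a nonspecific response in receptor-free cells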;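 further: untransfected parental HEK293 lacking MrgX1 used as counterscreen for MrgX1 allosteric activators; fluorescence change taken during the second addition on a kinetic imager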
HEK293 Ca cntr2: calcium response in parental HEK293 cells, primary screen, counter-screen for MrgX1 agonist project, cell-based, Fluo-4 calcium flux, duplicate, agonist mode. fluorescence ratio F(max-min)/F0 at 10 µM. actives 8.7% (n = 4,000). Fluo-4 calcium fluorescence (FDSS); hits give high values. shares compounds with MrgX1 antag;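 active means calcium fluorescence ratio at least three times the spread of buffer wells, meaning a non-specific response in parental cells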
* marks the source's active call; other numbers are inactive results; i = inactive; nt = no result shown.

SMILES | MrgX1 agonist | RGS4 pot | PHOSPHO1 block | RGS4 block | MrgX1 antag | MrgX1 allo act | MrgX1 ag reconf | HEK293 Ca flux | HEK293 Ca counter | HEK293 Ca cntr2
O=S(=O)(NCC1(N2CCOCC2)CCCCC1)c1ccc(Cl)cc1C(F)(F)F | 87.6* | i | 18.5 | i | i | i | 261.2%* | i | i | i
O=C(NC(=S)NNC(=O)c1cccs1)c1ccc(Br)o1 | 100* | i | 94.1* | i | i | i | 710.5%* | i | i | 137*
CCN1CCN(CCCN(Cc2cccs2)C(=S)Nc2ccccc2C)CC1 | i | i | 12.7 | i | i | i | nt | nt | nt | nt
CC(=O)Nc1ccc2nc(NC(=O)C(Cl)(Cl)Cl)sc2c1 | 28.9* | i | 15.2 | i | i | i | 162.0%* | i | i | i
Cc1ccc(C)c(S(=O)(=O)N2CCN(C(=O)c3ccc(OCc4c(C)noc4C)cc3)CC2)c1 | i | i | nt | i | i | i | nt | nt | nt | nt
Cc1ccc(NC(=O)CCNC(=O)c2ccc(Br)cc2)nc1 | i | i | 52.8 | i | i | i | nt | nt | nt | nt
Cc1cccc(C(=O)CC(=O)c2cc(Cl)ccc2O)c1 | i | i | 4.2 | i | i | i | nt | nt | nt | nt
O=C(c1ccco1)N1CCN(c2c([N+](=O)[O-])nn(-c3cccc(Cl)c3)[n+]2[O-])CC1 | i | i | 11.4 | i | i | i | nt | nt | nt | nt
CN1CCc2c(sc3c2C(=O)NC(c2ccc(-c4ccc(Cl)cc4)o2)N3)C1 (stereo not drawn) | 31.2* | i | 16.6 | i | i | i | i | i | i | i
Cc1ccc(-n2c(=O)[nH]c3c(oc4ccccc43)c2=O)cc1 | 77.9* | i | -8.2 | i | i | i | 396.2%* | i | i | 118*
N/C(=N\N=C/c1ccc(F)cc1)N/N=C\c1ccc(F)cc1 | 65.8* | i | nt | i | i | i | 499.5%* | i | i | 75.5*
O=C(NNC(=S)NC(=O)C12CC3CC(CC(C3)C1)C2)c1ccncc1 | 117* | i | 65.8* | i | i | i | 600.4%* | i | i | 121*
CCn1cc(C(=O)NN)c(=O)c2cc(F)c(N3CCN(C)CC3)cc21 | i | i | 18.7 | i | i | i | nt | nt | nt | nt
O=S(=O)(c1ccccc1)N1N=C(c2cccs2)CC1c1ccc(F)cc1 (stereo not drawn) | i | i | 19.2 | i | i | i | nt | nt | nt | nt
COc1ccc(OCC(O)Cn2cnc(-c3ccc(Br)cc3)c2)cc1 (stereo not drawn) | i | i | 8.2 | i | i | i | nt | nt | nt | nt
COC(=O)c1cccc(-c2ccc(C(c3c(C)[nH][nH]c3=O)c3c(C)[nH][nH]c3=O)o2)c1 | 43.2* | i | -131.1 | i | i | i | 191.9%* | i | i | 45.6*
CCn1c(CNC(=O)c2cccnc2)cc2ccccc21 | i | i | 29.5 | i | i | i | nt | nt | nt | nt
Cc1ccc(-c2ccc(CCC(=O)O)n2-c2cccc(O)c2)cc1 | 27.6* | i | 21.0 | i | i | i | 135.4%* | i | i | i
COc1ccc(/C=C/C(=O)NC(=S)NNC(=O)c2ccco2)cc1 | i | i | 4.9 | i | i | i | nt | nt | nt | nt
C[N+](C)(C)CCOC(N)=O | 118* | nt | nt | nt | i | i | 546.8%* | i | i | 112*
O=c1c2c(-c3ccccc3)csc2ncn1/N=C/c1cccc([N+](=O)[O-])c1O | 71.4* | i | -3.7 | i | i | i | 315.0%* | i | i | 76*
CC[C@@H](C(=O)[C@@H](C)[C@@H](O)[C@H](C)CCc1ccc(C)c(O)c1C(=O)O)[C@H]1O[C@](CC)([C@H]2CC[C@](O)(CC)[C@H](C)O2)C[C@@H]1C | 147* | i | 20.2 | i | i | i | 909.0%* | i | i | 198*
Cc1cc(NCc2ccccc2)nc2ccccc12 | 82.8* | i | 5.7 | i | i | i | 292.5%* | i | i | i
COc1cccc(-c2nnc(NC(=O)c3ccc(S(=O)(=O)N4CCOCC4)cc3)o2)c1 | i | i | -2.3 | i | i | i | nt | nt | nt | nt
COc1ccc(NC(=O)CSc2nccn2Cc2ccco2)cc1 | i | i | 13.0 | i | i | i | nt | nt | nt | nt
SMILES | MrgX1 agonist | RGS4 pot | PHOSPHO1 block | RGS4 block | MrgX1 antag | MrgX1 allo act | MrgX1 ag reconf | HEK293 Ca flux | HEK293 Ca counter | HEK293 Ca cntr2
CC(C)c1ccc(NC2(C#N)C(=O)Nc3ccccc32)cc1 (stereo not drawn) | 38.7* | i | 36.9 | i | i | i | 191.4%* | i | i | 49.3*
O=C(CCN1C(=O)/C(=C\c2ccccc2Cl)SC1=S)N1CCN(c2ccccc2)CC1 | i | i | 40.0 | i | i | i | nt | nt | nt | nt
Cc1cccc(C(=O)NC(=S)NNC(=O)c2ccccc2Cl)c1 | 105* | i | 28.4 | i | i | i | 776.4%* | i | i | 149*
Cc1cc(=O)[nH]c(N2CCN(Cc3ccccc3)CC2)n1 | i | i | 2.1 | i | i | i | nt | nt | nt | nt
O=C(/C=C/c1ccco1)Nc1nc(-c2ccccc2)cs1 | i | i | -10.5 | i | i | i | nt | nt | nt | nt
CN(C)c1ccc(/C=C/c2nc3ccccc3c(=O)[nH]2)cc1 | 26.7* | -7.05* | 39.4 | i | i | i | i | i | i | 55.2*
O=C(Nc1nnc(-c2ccccc2Cl)o1)c1nc2ccccc2s1 | 103* | i | 30.2 | i | i | i | 432.5%* | i | i | 84*
CC(C)(C)C(=O)NC(=S)NNC(=O)c1sc2ccccc2c1Cl | 142* | i | -37.9 | i | i | i | 917.0%* | i | i | 177*
COc1cc(/C=C2\SC(=S)N(NS(=O)(=O)c3ccccc3)C2=O)ccc1O | 87.1* | i | 3.7 | i | i | i | 375.0%* | i | i | 99.1*
